This is an account of results in ChEMBL document CHEMBL4342476, “Identification of RIPK3 Type II Inhibitors Using High-Throughput Mechanistic Studies in Hit Triage” (ACS Med Chem Lett, 2020).

The target in data set [1] is Hepatocyte growth factor receptor (Homo sapiens, UniProt P08581). As to the kind of experiment: Displacement of fluorescein labeled ATP probe from His/GST-tagged c-Met (unknown origin) incubated for 60 mins by HTRF assay. For orientation: In TR-FRET formats the signal depends on donor and acceptor labels being close together.
Data set [2] concerns the target T1, Receptor-interacting serine/threonine-protein kinase 3 (Homo sapiens, UniProt Q9Y572). The experiment in a line: Displacement of fluorescein labeled ATP probe from full length His/GST-tagged RIPK3 (unknown origin) incubated for 60 mins by HTRF assay.
Target sequence in this assay (Q9Y572 whole entry): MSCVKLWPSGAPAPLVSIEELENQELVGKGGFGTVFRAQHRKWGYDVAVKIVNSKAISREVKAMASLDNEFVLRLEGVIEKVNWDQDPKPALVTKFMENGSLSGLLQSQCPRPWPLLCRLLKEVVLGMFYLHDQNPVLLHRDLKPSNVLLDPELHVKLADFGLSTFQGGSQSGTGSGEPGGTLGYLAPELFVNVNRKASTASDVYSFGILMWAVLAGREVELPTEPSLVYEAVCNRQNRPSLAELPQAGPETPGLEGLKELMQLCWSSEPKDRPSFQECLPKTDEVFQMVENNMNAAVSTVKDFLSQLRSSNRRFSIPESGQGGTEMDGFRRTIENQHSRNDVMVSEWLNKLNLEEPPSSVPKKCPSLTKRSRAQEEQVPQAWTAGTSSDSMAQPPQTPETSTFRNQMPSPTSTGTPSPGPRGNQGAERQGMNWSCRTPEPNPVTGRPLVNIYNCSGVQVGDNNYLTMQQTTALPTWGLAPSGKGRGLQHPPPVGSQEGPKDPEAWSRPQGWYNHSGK
Data set [3] concerns the target T2, Receptor-interacting serine/threonine-protein kinase 1 (Homo sapiens, UniProt Q13546).
T2 sequence (Q13546 whole entry): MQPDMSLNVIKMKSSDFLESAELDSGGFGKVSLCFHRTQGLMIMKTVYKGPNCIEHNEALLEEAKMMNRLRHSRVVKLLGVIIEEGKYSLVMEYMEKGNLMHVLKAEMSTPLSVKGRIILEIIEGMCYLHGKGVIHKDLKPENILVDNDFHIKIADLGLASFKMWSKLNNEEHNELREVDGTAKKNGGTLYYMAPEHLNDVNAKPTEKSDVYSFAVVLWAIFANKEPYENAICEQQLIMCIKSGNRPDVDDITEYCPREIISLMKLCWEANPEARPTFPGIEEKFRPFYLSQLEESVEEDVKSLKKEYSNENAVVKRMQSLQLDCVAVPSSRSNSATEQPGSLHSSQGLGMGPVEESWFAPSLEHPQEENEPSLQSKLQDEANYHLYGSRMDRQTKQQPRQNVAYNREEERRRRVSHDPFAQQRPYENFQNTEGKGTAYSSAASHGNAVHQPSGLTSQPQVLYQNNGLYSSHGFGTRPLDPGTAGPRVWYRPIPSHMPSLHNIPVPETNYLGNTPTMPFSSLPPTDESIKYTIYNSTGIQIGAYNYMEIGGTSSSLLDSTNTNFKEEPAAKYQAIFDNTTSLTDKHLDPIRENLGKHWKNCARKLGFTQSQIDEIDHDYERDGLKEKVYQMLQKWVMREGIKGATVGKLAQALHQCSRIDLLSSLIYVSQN
The experiment in a line: Displacement of fluorescein labeled ATP probe from His/GST-tagged RIPK1 (unknown origin) incubated for 60 mins by HTRF assay.

For data set [4], the target named is T3, Receptor-interacting serine/threonine-protein kinase 2 (Homo sapiens, UniProt O43353). As to the kind of experiment: Displacement of fluorescein labeled ATP probe from His/GST-tagged RIPK2 (unknown origin) incubated for 60 mins by HTRF assay.
Data set [5] addresses T1, Receptor-interacting serine/threonine-protein kinase 3. As to the kind of experiment: Time dependent inhibition of full length His/GST-tagged RIPK3 (unknown origin) measured every 5 mins for 60 mins in presence of fluorescein labeled probe by HTRF assay relative to control. The following applies: 1 h.
Target sequence in this assay (Q9Y572 whole entry, looked up): as the sequence (Q9Y572 whole entry) above
The target is the same in data set [6]. As to the kind of experiment: Time dependent inhibition of full length His/GST-tagged RIPK3 (unknown origin) measured every 5 mins for 60 mins in presence of fluorescein labeled probe by HTRF assay relative to control. An outline of the steps: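 Active full-length RIPK3 was preformed as a complex with the fluorescent probe and antibody. Inhibitor was then added as an 11-point concentration-response series, with HTRF read at 5 and 60 min. Time dependency was scored as the fold shift in IC50 between the two reads; ≥5-fold flagged possible slow binding.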
Target sequence in this assay (Q9Y572 whole entry, looked up): as the sequence (Q9Y572 whole entry) above

Data set [7] has as its target T2, Receptor-interacting serine/threonine-protein kinase 1. The experiment in a line: Displacement of fluorescein labeled probe from full length human GST-tagged RIPK1 expressed in Sf9 cells incubated for 60 mins by HTRF assay.
In data set [8] the target is T1, Receptor-interacting serine/threonine-protein kinase 3. As to the kind of experiment: Displacement of fluorescein labeled probe from full length human GST-tagged RIPK3 expressed in Sf9 cells incubated for 60 mins by HTRF assay.
Target sequence in this assay (Q9Y572 whole entry): as the sequence (Q9Y572 whole entry) above
For data set [9], the target named is T3, Receptor-interacting serine/threonine-protein kinase 2. As to the kind of experiment: Displacement of fluorescein labeled probe from full length human GST-tagged RIPK2 expressed in Sf9 cells incubated for 60 mins by HTRF assay.
For data set [10], the target named is T1, Receptor-interacting serine/threonine-protein kinase 3. The experiment in a line: Time dependent inhibition of full length His/GST-tagged RIPK3 (unknown origin) measured every 5 mins for 60 mins in presence of fluorescein labeled probe by HTRF assay relative to control. The following applies: 1 h. This is another data set of the same source.
Target sequence in this assay (Q9Y572 whole entry, looked up): as the sequence (Q9Y572 whole entry) above
The target in data set [11] is T2, Receptor-interacting serine/threonine-protein kinase 1. The experiment in a line: Displacement of fluorescein labeled ATP probe from full length His/GST-tagged RIPK1 (unknown origin) incubated for 60 mins by HTRF assay.
The target in data set [12] is Mitogen-activated protein kinase 14 (Homo sapiens, UniProt Q16539). The experiment in a line: Binding affinity to p38alpha (unknown origin). The data set is classed as ADME.
For data set [13], the species on record is Homo sapiens. The experiment in a line: Selectivity index, ratio of IC50 for displacement of fluorescein labeled ATP probe from His/GST-tagged RIPK1 (unknown origin) incubated for 60 mins by HTRF assay to IC50 for displacement of fluorescein labeled ATP probe from full length His/GST-tagged RIPK3 (unknown origin) incubated for 60 mins by HTRF assay.
Data set [14] is described as follows: Selectivity index, ratio of IC50 for displacement of fluorescein labeled ATP probe from His/GST-tagged RIPK1 (unknown origin) incubated for 60 mins by HTRF assay to IC50 for displacement of fluorescein labeled ATP probe from His/GST-tagged c-Met (unknown origin) incubated for 60 mins by HTRF assay. To be noted: human, 1 h.
A short description of data set [15]: Selectivity index, ratio of IC50 for displacement of fluorescein labeled ATP probe from His/GST-tagged RIPK2 (unknown origin) incubated for 60 mins by HTRF assay to IC50 for displacement of fluorescein labeled ATP probe from His/GST-tagged c-Met (unknown origin) incubated for 60 mins by HTRF assay. The following applies: human, 1 h.
Data set [16] is filed under the species Homo sapiens. As to the kind of experiment: Selectivity index, ratio of IC50 for displacement of fluorescein labeled ATP probe from His/GST-tagged c-Met (unknown origin) incubated for 60 mins by HTRF assay to IC50 for displacement of fluorescein labeled ATP probe from full length His/GST-tagged RIPK3 (unknown origin) incubated for 60 mins by HTRF assay.

Chain of Hepatocyte growth factor receptor (P08581 whole entry): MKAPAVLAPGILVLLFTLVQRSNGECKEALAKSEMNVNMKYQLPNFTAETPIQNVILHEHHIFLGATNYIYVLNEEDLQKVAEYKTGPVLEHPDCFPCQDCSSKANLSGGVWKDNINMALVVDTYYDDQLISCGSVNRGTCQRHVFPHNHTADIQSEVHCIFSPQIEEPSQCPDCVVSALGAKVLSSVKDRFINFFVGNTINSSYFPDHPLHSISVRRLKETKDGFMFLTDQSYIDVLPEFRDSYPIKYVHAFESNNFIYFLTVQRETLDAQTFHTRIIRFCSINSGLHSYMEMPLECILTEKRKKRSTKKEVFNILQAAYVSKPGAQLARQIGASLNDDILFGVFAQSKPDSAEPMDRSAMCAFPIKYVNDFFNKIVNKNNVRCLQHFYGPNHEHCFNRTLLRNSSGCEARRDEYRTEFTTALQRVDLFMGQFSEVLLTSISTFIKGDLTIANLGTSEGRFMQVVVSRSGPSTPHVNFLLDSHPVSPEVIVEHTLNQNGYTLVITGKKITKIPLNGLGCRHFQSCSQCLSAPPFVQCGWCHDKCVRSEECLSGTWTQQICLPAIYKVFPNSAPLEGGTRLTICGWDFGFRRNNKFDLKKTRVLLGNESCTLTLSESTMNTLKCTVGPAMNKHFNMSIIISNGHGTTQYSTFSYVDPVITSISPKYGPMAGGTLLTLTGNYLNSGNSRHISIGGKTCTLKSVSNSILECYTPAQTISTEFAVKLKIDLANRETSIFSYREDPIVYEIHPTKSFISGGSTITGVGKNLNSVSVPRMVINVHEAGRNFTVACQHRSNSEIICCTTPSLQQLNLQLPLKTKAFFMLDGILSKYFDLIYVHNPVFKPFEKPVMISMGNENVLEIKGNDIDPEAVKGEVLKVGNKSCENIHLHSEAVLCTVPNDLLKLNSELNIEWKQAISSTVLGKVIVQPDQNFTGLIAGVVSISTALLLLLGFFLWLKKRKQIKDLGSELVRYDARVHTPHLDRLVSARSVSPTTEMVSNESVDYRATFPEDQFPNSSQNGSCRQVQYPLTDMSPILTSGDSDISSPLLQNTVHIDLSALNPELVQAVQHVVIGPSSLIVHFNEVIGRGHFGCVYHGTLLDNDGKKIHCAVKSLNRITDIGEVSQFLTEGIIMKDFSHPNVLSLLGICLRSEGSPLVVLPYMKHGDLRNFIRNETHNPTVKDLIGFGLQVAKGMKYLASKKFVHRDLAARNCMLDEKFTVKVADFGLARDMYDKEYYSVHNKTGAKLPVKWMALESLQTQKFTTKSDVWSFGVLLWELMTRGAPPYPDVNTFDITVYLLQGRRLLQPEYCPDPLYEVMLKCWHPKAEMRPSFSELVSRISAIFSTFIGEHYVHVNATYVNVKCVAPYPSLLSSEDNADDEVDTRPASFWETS
T3 sequence (O43353 whole entry): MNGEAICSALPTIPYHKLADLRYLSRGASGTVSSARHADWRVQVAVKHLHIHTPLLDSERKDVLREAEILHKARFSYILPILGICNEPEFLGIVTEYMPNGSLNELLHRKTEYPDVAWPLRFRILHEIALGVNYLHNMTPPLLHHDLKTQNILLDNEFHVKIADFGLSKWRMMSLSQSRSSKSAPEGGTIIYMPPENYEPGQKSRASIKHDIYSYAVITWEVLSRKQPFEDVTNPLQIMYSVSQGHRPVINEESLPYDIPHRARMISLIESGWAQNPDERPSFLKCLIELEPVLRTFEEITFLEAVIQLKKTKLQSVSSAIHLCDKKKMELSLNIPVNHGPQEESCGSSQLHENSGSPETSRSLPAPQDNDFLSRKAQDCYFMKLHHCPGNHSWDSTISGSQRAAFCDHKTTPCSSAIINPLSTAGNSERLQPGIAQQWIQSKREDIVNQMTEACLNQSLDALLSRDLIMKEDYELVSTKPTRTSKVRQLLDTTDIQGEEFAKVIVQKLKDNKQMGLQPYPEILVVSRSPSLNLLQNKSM
Chain of Mitogen-activated protein kinase 14 (Q16539 whole entry): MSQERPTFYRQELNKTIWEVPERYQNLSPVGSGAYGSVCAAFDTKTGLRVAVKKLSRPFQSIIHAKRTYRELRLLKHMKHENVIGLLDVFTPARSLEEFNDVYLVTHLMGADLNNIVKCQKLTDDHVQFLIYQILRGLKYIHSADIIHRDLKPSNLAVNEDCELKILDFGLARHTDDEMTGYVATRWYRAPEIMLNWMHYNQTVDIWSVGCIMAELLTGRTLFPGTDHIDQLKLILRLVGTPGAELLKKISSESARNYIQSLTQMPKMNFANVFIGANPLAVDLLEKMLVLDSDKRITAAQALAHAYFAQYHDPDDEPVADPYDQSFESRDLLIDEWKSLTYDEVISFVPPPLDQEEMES

With `O=C(Nc1ccc(Oc2ccncc2)c(F)c1)c1cccc(-c2ccc(F)cc2)c1`, the IC50 (commonly the concentration that inhibits the measured activity by half) in [1] was 4500 nM; in data set [2], > 15000 nM; in data set [3] it was > 15000 nM; in [4] it was > 15000 nM.

On to `Cc1cc(NC(=O)c2cccn(-c3ccc(F)cc3)c2=O)cc(C)c1Oc1ccnc(NC(=O)C2CC2)c1`, for which the IC50 in data set [1] worked out at 300 nM; in data set [2] it was 88 nM; in data set [3], 11000 nM; in [4], 3100 nM.

Turning to `Cc1cc(NC(=O)c2cccn(-c3ccc(F)cc3)c2=O)cc(C)c1Oc1ccncc1`, the half-maximal inhibitory concentration (IC50) is 500 nM in data set [1], 320 nM in data set [2], > 15000 nM in data set [3] and 13000 nM in data set [4].

Take `Nc1ccc(C#Cc2c(Oc3ccc(NC(=O)c4cccn(-c5ccc(F)cc5)c4=O)cc3F)ccnc2N)nc1`: the “fold change (FC)” value in data set [5], in [6] and in [10] was 6 each time. The figures for the IC50 in data set [7], in data set [8] and in data set [9] were 310 nM, 0.3 nM and 2400 nM, respectively.

As to `CC#Cc1c(Oc2ccc(NC(=O)c3cccn(-c4ccc(F)cc4)c3=O)cc2F)ccnc1N`, the IC50 turned out to be 16 nM in data set [2], 3000 nM in [4] and 600 nM in data set [11].

Take `O=C(Nc1ccc(Oc2ccncc2)c2ccccc12)c1cccn(-c2ccc(F)cc2)c1=O`: the IC50 is 12000 nM in [1], 50 nM in data set [2], > 15000 nM in data set [3] and > 15000 nM in data set [4]. Further, the outcome in data set [12] was Active.

In the case of `O=C(Nc1ccc(Oc2ccnc(NC(=O)C3CC3)c2)c(F)c1)c1cccn(-c2ccc(F)cc2)c1=O`, the IC50 in [1] came to 2.5 nM; in data set [2] it was 2.9 nM; in data set [3], 180 nM; in data set [4] it was 1800 nM. For the same molecule, the Ratio IC50 in data set [13] is 38.

On to `Cc1ccc(COC(=O)Nc2cc(-c3cc4c([nH]3)CCNC4=O)ccn2)cc1`, for which the IC50 in data set [7] came to 17000 nM; in data set [8] it was 270 nM; in data set [9], 50 nM. In addition, the “fold change (FC)” value in data set [10] was determined as 2.

For `O=C(Nc1ccc(Oc2ccnc3[nH]ccc23)c(F)c1)c1cccn(-c2ccc(F)cc2)c1=O`, the IC50 in [2] is 180 nM; in data set [3], 1500 nM; in data set [4], > 15000 nM.

Consider `O=C(Nc1ccc(Oc2ccncc2)c(F)c1)c1cccn(-c2ccc(F)cc2)c1=O`, for which the IC50 was 18 nM in data set [1], 400 nM in data set [2], > 15000 nM in [3] and > 15000 nM in data set [4].

For the molecule `Cc1cc(NC(=O)c2cccn(-c3ccc(F)cc3)c2=O)ccc1Oc1ccnc(NC(=O)C2CC2)c1`, the IC50 in data set [1] turned out to be 6.3 nM; in data set [2], 8 nM; in data set [3], 200 nM; in data set [4], 680 nM.

On to `Cc1c(NC(=O)c2cccn(-c3ccc(F)cc3)c2=O)ccc(Oc2ccncc2)c1C`, for which the IC50 in data set [1] is > 1500 nM; in data set [2], 180 nM; in [4], > 15000 nM; in data set [11] it was > 15000 nM. The “Ratio IC50” value in [14], in data set [15] and in [16] was > 10 in each case.

Regarding `Cc1c(NC(=O)c2cccn(-c3ccc(F)cc3)c2=O)ccc(Oc2ccnc(NC(=O)C3CC3)c2)c1C`, the IC50 was 1100 nM in [1], 91 nM in data set [2], 5500 nM in data set [3] and > 10000 nM in data set [4]. In addition, in data set [16], the Ratio IC50 stood at 100.
